The results in this text go back to ChEMBL document CHEMBL4732262, “Identification of two novel thiophene analogues as inducers of autophagy mediated cell death in breast cancer cells” (Bioorg Med Chem, 2021).

The test system of experiment [1] is MCF7. The experiment is described as follows: Induction of apoptosis in human MCF7 cells at 2.5 uM after 24 hrs by annexin V-FITC/Propidium iodide staining based flow cytometric analysis relative to tanshinone-1. The format is functional. Background: Flow cytometry measures light scatter and fluorescence of single cells or particles in a stream.
In experiment [2] the test system is MCF7. The experiment is described as follows: Induction of apoptosis in human MCF7 cells assessed as change in Bax protein expression at 2.5 uM after 24 hrs by Western blot analysis. The class given is functional, cell-based. An outline of the steps:
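MCF7 or MDA-MB-231 cells given 2.5 µM or DMSO for 24 h, then lysed in RIPA buffer. Immunoblots probed overnight at 4 °C, followed by infrared-labelled secondary antibody for 1 h at 37 °C. Bands imaged and quantified densitometrically, with GAPDH as loading control. Representative of two independent experiments.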

The test system of experiment [3] is MCF7 (Homo sapiens). Description: Induction of apoptosis in human MCF7 cells assessed as increase in cell death at 2.5 uM after 24 hrs by EtBr/AO staining based fluorescence microscopic method relative to tanshinone-2A.
Experiment [4] has as its system MCF7. The experiment is described as follows: Induction of autophagy in human MCF7 cells assessed as increase in UVRAG mRNA expression at 2.5 uM after 24 hrs by RT-PCR analysis. The format is functional, cell-based. The gist of the method:
(§1)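 Total RNA was taken with TRIzol from MCF7 cells treated 24 h with 2.5 µM compound or DMSO, then reverse transcribed. SYBR Green qPCR ran 40 cycles of 95 °C 15 s / 60 °C 1 min. Relative expression was calculated by 2^-ΔΔCt against DMSO-treated cells, normalized to housekeeping genes (GAPDH, B2M and others). Samples run in duplicate, two independent experiments, values averaged.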

Experiment [5] has as its system MCF7. The experiment is described as follows: Cytotoxicity against human MCF7 cells assessed as reduction in cell viability after 24 hrs by MTT assay. The class given is functional, cell-based. The note with it: MCF7, 24 h. An outline of the steps: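 Cells seeded ~5 × 10^3 per well in 96-well plates, exposed to 0–40 µM for 24 h. MTT added at 0.5 mg/ml for 3 h, formazan dissolved in DMSO, absorbance read at 540 nm. IC50 taken from plotted curves. Duplicate wells, two independent repeats. MCF7 grown in DMEM, MDA-MB-231 in RPMI, both with 10% FBS at 37 °C and 5% CO2.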
For orientation: Tetrazolium dyes change colour on reduction, which living cells bring about.

For experiment [6], the system named is MCF7. The experiment is described as follows: Induction of autophagy in human MCF7 cells assessed as increase in PPP1R15A mRNA expression at 2.5 uM after 24 hrs by PCR microarray analysis. The class given is functional, cell-based. The gist of the method:
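MCF7 cells (~10 × 10^6) were treated with 2.5 µM compound or DMSO for 24 h. Total RNA was converted to cDNA and run on an Unfolded Protein Response RT2 Profiler PCR array. Log2 fold change was computed by 2^-ΔΔCt against control cells, normalized to the mean of ACTB, B2M, GAPDH, HPRT1 and RPLPO.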

The test system of experiment [7] is MCF7. The experiment is described as follows: Induction of apoptosis in human MCF7 cells assessed as morphological changes at 2.5 uM after up to 24 hrs by phase contrast microscopic method. The note with it: time hrs <=24. The format is functional, cell-based. An outline of the steps:
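~5 × 10^4 cells in 6-well plates, either DMSO control or 2.5 µM. Morphology imaged at 0, 6, 12 and 24 h.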

Experiment [8] deals with MDA-MB-231. The experiment is described as follows: Cytotoxicity against human MDA-MB-231 cells assessed as reduction in cell viability at 25 to 100 uM after 24 hrs in presence of chloroquine by MTT assay. The note with it: dose 25-100 µM. The format is functional, cell-based. The gist of the method: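 ~0.5 × 10^5 cells per well in six-well plates given 2.5 µM test agent together with chloroquine at 25, 50 or 100 µM, 24 h at 37 °C in humidified CO2. Viability read by MTT. Duplicate assays from two independent experiments, shown with SD.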

In experiment [9] the test system is MCF7. The experiment is described as follows: Induction of autophagy in human MCF7 cells assessed as increase in GABARAPL2 mRNA expression at 2.5 uM after 24 hrs by RT-PCR analysis. The class given is functional, cell-based. An outline of the steps:
(§2)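 MCF7 cells given 2.5 µM or DMSO for 24 h. Total RNA extracted with TRIzol and reverse-transcribed, then SYBR Green qPCR across 34 autophagy-regulatory genes (95 °C 10 min; 40 cycles of 95 °C 15 s and 60 °C 1 min). Relative expression by 2^-ΔΔCt against housekeeping genes and DMSO control, shown as log2. Two independent experiments.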

Experiment [10] has as its system MCF7. Description: Induction of autophagy in human MCF7 cells assessed as increase in LC3-2 conversion level at 2.5 uM after 24 hrs in presence of chloroquine by Western blot analysis. The class given is functional, cell-based. An outline of the steps: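 MCF7 cells given 2.5 µM alone or combined with 50 µM chloroquine for 24 h. Western blot for cleaved PARP, p62 and LC3, with GAPDH as loading control. LC3-II/I ratio by densitometry. At least two independent experiments.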
Background: Immunoblotting shows a protein as a band on a membrane.

The test system of experiment [11] is MCF7. The experiment is described as follows: Induction of autophagy in human MCF7 cells assessed as increase in p62 degradation at 2.5 uM after 24 hrs by Western blot analysis. The class given is functional, cell-based. The gist of the method: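 MCF7 cells (~5 × 10^6) left untreated (DMSO control) or exposed to 2.5 µM compound for 24 h. Lysed in RIPA buffer, probed overnight at 4 °C, then given infrared-tagged secondary antibodies for 1 h at 37 °C and imaged by infrared scanning. LC3-II/I ratio and p62 taken by densitometry with GAPDH as loading control. Two independent experiments.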

For experiment [12], the system named is MCF7. Description: Induction of autophagy in human MCF7 cells assessed as increase in CHOP mRNA expression at 2.5 uM after 24 hrs by RT-PCR analysis. The class given is functional, cell-based.
Experiment [13] deals with MCF7. The experiment is described as follows: Induction of apoptosis in human MCF7 cells assessed as increase in cell death at 2.5 uM after 24 hrs by EtBr/AO staining based fluorescence microscopic method relative to tanshinone-2A. The format is functional. An outline of the steps:
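MCF7 cells (~5 × 10^4 per well, on coverslips) were left untreated (DMSO control) or treated at 2.5 µM for 24 h. Cells were PBS-washed, stained with 1:1 EtBr/AO (0.4 mg/ml each), washed and mounted, then viewed by fluorescence microscopy (480 nm excitation, 515-530 nm barrier filter). 200 cells per sample were scored apoptotic, necrotic or viable; percentages were taken relative to live cells.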

Experiment [14] has as its system MCF7. Description: Induction of autophagy in human MCF7 cells assessed as increase in GADD34 mRNA expression at 2.5 uM after 24 hrs by RT-PCR analysis. The class given is functional, cell-based.
Experiment [15] relates to MCF7. Description: Induction of autophagy in human MCF7 cells assessed as increase in PIK3CG mRNA expression at 2.5 uM after 24 hrs by RT-PCR analysis. The format is functional, cell-based. The gist of the method:
as §1

For experiment [16], the system named is MCF7. Description: Induction of autophagy in human MCF7 cells expressing GFP tagged LC3-2 assessed as increase in […] puncta formation at 2.5 uM after 24 hrs by confocal microscopic analysis. The class given is functional, cell-based. The gist of the method:
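MCF7 cells (~1 × 10^6) at 70% confluency on glass-bottom dishes were transiently transfected with GFP-LC3 (Lipofectamine 3000). 24 h later they received 2.5 µM compound or DMSO for another 24 h. Nuclei were stained with Hoechst 33342 and lysosomes with LysoTracker Red DND-99, then imaged by live-cell confocal microscopy. LC3 puncta were counted in at least 10 cells from 3 fields. Two independent experiments.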

Experiment [17] deals with MDA-MB-231. The experiment is described as follows: Induction of apoptosis in human MDA-MB-231 cells at 2.5 uM after 24 hrs by annexin V-FITC/Propidium iodide staining based flow cytometric analysis relative to tanshinone-1. The class given is functional.
Experiment [18] has as its system MCF7. The experiment is described as follows: Induction of autophagy in human MCF7 cells assessed as increase in ATG16L1 mRNA expression at 2.5 uM after 24 hrs by RT-PCR analysis. The format is functional, cell-based. An outline of the steps: as §2

The IC50 is the concentration at which inhibition is half-maximal.

Active and inactive are the calls of the source. The rule behind the calls is not given here.

For the compound `O=C1C(=O)c2ccsc2-c2ccccc21`, the “fold change (FC)” value in [1] is reported as “>=2”; in [3] it was 2; in [13] it was 2; in experiment [17], “>=2”. Moreover, the result in experiment [2], in experiment [8] and in [10] was inactive. In addition, the outcome in experiment [4], in [6], in experiment [7], in experiment [9], in experiment [11] and in experiment [12] was Active. The outcome in experiment [14], in [15], in experiment [16] and in [18] was Active. For the same compound, in experiment [5], the concentration for half-maximal inhibition (IC50) was 1940 nM.

Consider `O=C1C(=O)c2sccc2-c2ccccc21`, for which the “fold change (FC)” value in [1] is reported as “>=2”; in experiment [3], 2; in experiment [13] it was 2; in [17] it was “>=2”. For the same compound, the result in [2], in experiment [8] and in [10] was inactive. In addition, the outcome in experiment [4], in experiment [6], in experiment [7], in experiment [9], in [11] and in experiment [12] was Active. Besides, the result in experiment [14], in experiment [15], in [16] and in [18] was Active. The concentration for half-maximal inhibition (IC50) in experiment [5] worked out at 1860 nM.
